Laboratory results reported in ChEMBL document CHEMBL1148918, “New pseudopterosin and seco-pseudopterosin diterpene glycosides from two Colombian isolates of Pseudopterogorgia elisabethae and their diverse biological activities” (J Nat Prod, 2004).
In brackets after ≈: the same amount, converted by molar mass.

Tests used:
[1] = system: NCI-H460; test: Cytotoxicity against human NCI-H460 cells relative to control; assay type: functional; set-up: concentration or dose not given beside the values
Method in brief: (§1)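 One-dose primary screen on a three-line panel (MCF-7, NCI-H460, SF268). Growth of treated cells given as percent of untreated controls.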

[2] = (§2) Antiinflammatory activity in LPS-stimulated rat neonatal microglia assessed as drug level causing 50% PMA-induced LDH release preincubated 15 mins prior to PMA challenge by spectrophotometry; assay type: functional
Method in brief: (§3)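 Neonatal rat microglia, 2 × 10^5 cells/well, primed 17 h with LPS (0.3 ng/mL) in DMEM + 10% FBS + penicillin/streptomycin at 35.9 °C, 5% CO2. Cells washed with warm HBSS, given compound (0.01-10 µM) or DMSO vehicle for 15 min, then PMA (1 µM). Triplicate wells, two independent experiments.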

[3] = system: Microglia; test: as §2; assay type: functional; method in brief: as §3
[4] = system: MCF7; test: Cytotoxicity against human MCF7 cells relative to control; assay type: functional; set-up: concentration or dose not given beside the values; method in brief: as §1
[5] = Cytotoxicity against human NCI60 cells; assay type: functional
[6] = system: Plasmodium falciparum; test: Antimalarial activity against chloroquine-resistant Plasmodium falciparum W2 after 48 hrs by fluorimetry; assay type: functional, organism-based; conditions: W2, 48 h
[7] = system: SF-268; test: Cytotoxicity against human SF268 cells relative to control; assay type: functional; set-up: concentration or dose not given beside the values; method in brief: as §1
[8] = (§4) Antiinflammatory activity in LPS-stimulated rat neonatal microglia assessed as inhibition of PMA-induced TXB2 production preincubated 15 mins prior to PMA challenge; assay type: functional, cell-based; method in brief: as §3
[9] = system: Microglia; test: as §4; assay type: functional, cell-based; method in brief: as §3
[10] = (§5) Antiinflammatory activity in LPS-stimulated rat neonatal microglia assessed as inhibition of PMA-induced superoxide anion production preincubated 15 mins prior to PMA challenge; assay type: functional, cell-based; method in brief: as §3
[11] = system: Microglia; test: as §5; assay type: functional, cell-based; method in brief: as §3
[12] = system: Mycobacterium tuberculosis; test: Antimycobacterial activity against Mycobacterium tuberculosis H37Rv at 6.25 ug/mL; assay type: functional
[13] = system: Human alphaherpesvirus 2; test: Antiviral activity against HSV2; assay type: functional, organism-based
[14] = system: Human alphaherpesvirus 3; test: Antiviral activity against VZV; assay type: functional, organism-based
[15] = system: Human alphaherpesvirus 1; test: Antiviral activity against HSV1; assay type: functional, organism-based
[16] = system: Human betaherpesvirus 5; test: Antiviral activity against HCMV; assay type: functional, organism-based

SMILES | Activity [1] | Activity [2] | Activity [3] | Activity [4] | GI50 [5] | IC50 [6] | Activity [7] | IC50 [8] | Activity [9] | IC50 [10] | Activity [11] | inhibition at 6.25 µg/mL [12] | EC50 [13] | EC50 [14] | EC50 [15] | EC50 [16]
CC(=O)O[C@H]1[C@H](O)[C@@H](Oc2c(C)c3c4c(c2O)[C@@H](C)CC[C@@H]4[C@@H](C)C[C@H]3C=C(C)C)OC[C@H]1O [PSEUDOPTEROSIN V] | 0% | 2.2 µM | Dose-dependent effect | 0% | 20 µM | 1 µg/mL (≈ 2.11 µM) | 0% | > 10 µM | Dose-dependent effect | > 10 µM | Dose-dependent effect | 25% | – | – | – | –
CC(=O)O[C@H]1[C@H](O)[C@@H](Oc2c(C)c3c4c(c2O)[C@@H](C)CC[C@@H]4[C@@H](C)C[C@H]3C=C(C)C)OC[C@H]1OC(C)=O [PSEUDOPTEROSIN W] | 0% | 10 µM | Dose-dependent effect | 0% | – | – | 0% | > 10 µM | Dose-dependent effect | > 10 µM | Dose-dependent effect | – | – | – | – | –
CC(=O)O[C@H]1[C@@H](O)[C@H](O)[C@H](Oc2c(C)c3c4c(c2O)[C@@H](C)CC[C@@H]4[C@@H](C)C[C@H]3C=C(C)C)O[C@H]1C [PSEUDOPTEROSIN P] | 0% | 0.6 µM | Dose-dependent effect | 0% | 1.7 µM | 12 µg/mL (≈ 24.6 µM) | 0% | > 10 µM | Dose-dependent effect | > 10 µM | Dose-dependent effect | 76% | 2.9 µM | 2.6 µM | 2.9 µM | 2.9 µM
CC(=O)O[C@@H]1CO[C@H](Oc2c(C)c3c4c(c2O)[C@@H](C)CC[C@@H]4[C@@H](C)C[C@H]3C=C(C)C)[C@@H](O)[C@@H]1O [PSEUDOPTEROSIN U] | 0% | 0.7 µM | Dose-dependent effect | 0% | 20 µM | 19 µg/mL (≈ 40 µM) | 0% | > 10 µM | Dose-dependent effect | 14.7 µM | Dose-dependent effect | 43% | – | – | – | –
Nc1nc2c(ncn2COCCO)c(=O)[nH]1 [ACYCLOVIR] | – | – | – | – | – | – | – | – | – | – | – | – | 0.95 µM | – | 0.95 µM | –
CC(=O)O[C@@H]1[C@@H](Oc2c(C)cc3c(c2O)[C@@H](C)CC[C@@H]3[C@@H](C)CCC=C(C)C)OC[C@@H](O)[C@H]1O | – | 10 µM | Dose-dependent effect | – | – | – | – | > 10 µM | Dose-dependent effect | > 10 µM | Dose-dependent effect | 37% | – | – | – | –
CC(=O)O[C@H]1[C@H](O)[C@H](Oc2c(C)c3c4c(c2O)[C@@H](C)CC[C@@H]4[C@@H](C)C[C@H]3C=C(C)C)O[C@@H](C)[C@H]1O [PSEUDOPTEROSIN Q] | 101% | 3.4 µM | Dose-dependent effect | 103% | – | 15 µg/mL (≈ 30.7 µM) | 107% | 4.7 µM | Dose-dependent effect | 11.2 µM | Dose-dependent effect | 37% | – | – | – | –
CC(=O)O[C@@H]1CO[C@H](Oc2c(C)cc3c(c2O)[C@@H](C)CC[C@@H]3[C@@H](C)CCC=C(C)C)[C@@H](O)[C@@H]1O | – | 3.6 µM | Dose-dependent effect | – | – | – | – | > 10 µM | Dose-dependent effect | > 10 µM | Dose-dependent effect | 25% | – | – | – | –
CC(=O)O[C@@H]1[C@@H](Oc2c(C)c3c4c(c2O)[C@@H](C)CC[C@@H]4[C@@H](C)C[C@H]3C=C(C)C)OC[C@@H](OC(C)=O)[C@H]1O [PSEUDOPTEROSIN X] | – | 2.35 µM | Dose-dependent effect | – | – | – | – | > 10 µM | Dose-dependent effect | 10 µM | Dose-dependent effect | – | – | – | – | –
